# Rows were chosen to be rich in hits. Some 1.8% of all compounds tested hit in one or more screens of this group.
# CHRM5 agonist: agonists of human muscarinic M5 receptor (CHRM5); P08912; CHO-K1 hM5 cells, Fluo-8 calcium fluorescence; 0% DMSO wells, 100% maximal acetylcholine response; activation, % at 3 µM; 360,000 tested, 0.19% active; AID 624037;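 active = activation above the run's mean over test compounds plus 3 SD, cut at about 23% in these data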;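 note: signal is peak over basal fluorescence ratio across the kinetic read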
# CHRM4 agonist: agonists of human muscarinic M4 receptor (CHRM4); activation, % at 3 µM; P08173; 360,000 tested, 0.14% active; CHO-K1 hM4/Gqi5, Fluo-8 calcium fluorescence; vehicle 0%, full acetylcholine response 100%;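 active = activation above the run mean over all test wells plus 3 SD, cut at about 32% in these data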;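 note: peak over basal fluorescence ratio per well then scaled between controls; 0% = DMSO wells and 100% = acetylcholine at EC100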
# Target sequence (P08173 whole entry, looked up): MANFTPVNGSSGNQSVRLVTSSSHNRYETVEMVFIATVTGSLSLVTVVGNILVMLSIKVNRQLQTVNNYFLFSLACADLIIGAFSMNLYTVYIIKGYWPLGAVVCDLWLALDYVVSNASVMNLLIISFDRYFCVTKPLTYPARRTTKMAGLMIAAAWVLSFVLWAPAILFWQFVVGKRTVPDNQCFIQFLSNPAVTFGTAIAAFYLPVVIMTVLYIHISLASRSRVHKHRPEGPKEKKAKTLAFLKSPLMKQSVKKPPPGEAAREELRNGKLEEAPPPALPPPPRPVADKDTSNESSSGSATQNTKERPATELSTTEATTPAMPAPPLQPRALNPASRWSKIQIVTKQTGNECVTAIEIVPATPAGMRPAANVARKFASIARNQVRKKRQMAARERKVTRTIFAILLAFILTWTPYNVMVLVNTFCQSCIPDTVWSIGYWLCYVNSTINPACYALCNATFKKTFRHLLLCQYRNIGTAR
# M5 PAM: potentiates acetylcholine response at human M5 receptor; AID 624038; CHO-K1 hM5, Fluo-8 calcium, ACh EC20 PAM; 0% = ACh EC20, 100% = ACh EC100; 360,000 tested, 0.3% active; activation, % at 3 µM;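 active = activation above the run cutoff, the mean activation of all test compounds plus 3 SD, cut at about 18% in these data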
#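 system = human M5 receptor in CHO-K1 cells | reagent = EC20 acetylcholine as agonist stimulus | compound dosing = single-point, 3 µM nominal | incubation = Fluo-8 loading 80 min at 37 °C plus 30 min room temperature | detection = Fluo-8 calcium dye fluorescence, kinetic read | benchmarks = low control EC20 acetylcholine (0%), high control EC100 acetylcholine (100%)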
# M4 PAM: positive allosteric modulators of human muscarinic M4 receptor; 360,000 tested, 0.4% active; P08173; CHO-K1 hM4/Gqi5, Fluo-8 calcium fluorescence, ACh EC20; 0% = ACh EC20, 100% = maximal ACh; AID 624126; activation, % at 3 µM;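 active = activation above its plate's cutoff, the mean activation of sample wells plus 3 SD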
# M5 antag: CHRM5 antagonism in calcium assay; AID 624040; 360,000 tested, 0.59% active; P08912; CHO-hM5 cells, Fluo-8 calcium fluorescence, ACh EC80; inhibition, % at 3 µM;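 active = inhibition above a per-plate cutoff, the mean of that plate's test compounds plus 3 SD, cut at about 27% in these data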;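 note: 0% = acetylcholine EC80 with DMSO and 100% = DMSO without agonist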
# M4 antag: CHRM4 antagonism in calcium assay; P08173; CHO-hM4 cells, ACh EC80, Fluo-8 calcium fluorescence; inhibition, % at 3 µM; 360,000 tested, 0.73% active;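 active = inhibition above its plate's cutoff, the mean inhibition of sample wells plus 3 SD, cut at about 27% in these data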;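 note: 0% = acetylcholine EC80 with DMSO and 100% = DMSO without agonist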
# Active calls of the source: *.
SMILES,CHRM5 agonist,CHRM4 agonist,M5 PAM,M4 PAM,M5 antag,M4 antag
c1ccc(CN2CCC3CC2c2c3cccc2N2CCOCC2)cc1 (configuration not stated),1.7,0.0,-3.7,7.1,5.7,-4.1
Cc1nc2ccccc2c(=O)n1NC(=O)c1cccc(Cl)c1,0.9,15.3,-11.2,-10.9,19.6,27.6*
N#Cc1c2c(c(-n3cnc4ccccc43)n3c1nc1ccccc13)CCC2,-0.7,0.3,47.2*,-1.4,31.4*,-9.7
O=C(Nc1cccc(C(F)(F)F)c1)Nc1ccc(N2CCCC2)c(S(=O)(=O)Nc2ccccc2Cl)c1,-1.4,4.6,-14.4,-13.7,27.8*,26.1
CCOC(=O)Cn1c(=O)oc2cc(S(=O)(=O)NCCc3ccc(C)cc3)ccc21,3.0,6.8,-5.7,-5.9,5.0,-4.3
COc1ccc(C(O)c2ncc(-c3cccc4ccccc34)[nH]2)cc1F (configuration not stated),-0.1,3.1,-2.1,1.1,3.4,9.9
CCOC(=O)c1c(C)[nH]c(C)c1C(=O)CSc1ncccn1,-0.1,1.5,24.9*,5.6,-0.7,-13.4
CC(C)(C)N(Cc1ccccc1)C(=O)c1ccc(Cl)cc1[N+](=O)[O-],-9.2,2.3,-19.2,-18.0,11.4,26.8*
COc1ccccc1NC(=O)CSc1nnc(-c2ccncc2)o1,-1.5,1.6,22.8*,6.0,-2.6,-9.4
O=C(C=Cc1ccccn1)c1ccccc1,9.4,2.4,29.4*,4.8,-32.3,-8.6
OC(C#CCCN1CCCCC1)(c1ccccc1)c1ccccc1,-20.1,0.9,-31.9,-17.2,99.5*,94.5*
CCOc1cc(CNCCc2ccc(S(N)(=O)=O)cc2)cc(Cl)c1OCc1ccccc1,14.3,30.1,-18.9,-4.7,21.2,46.0*
CC(C)C(O)(C#CCN1CCCC1)c1ccccc1 (configuration not stated),-11.1,0.7,-15.2,-12.4,58.1*,45.6*
O=C(CN1CCCC1)N1c2ccccc2Sc2ccc(Cl)cc21,-25.9,1.4,-33.6,-18.2,95.9*,93.9*
CN(C)c1c(F)cc(C(=O)NCc2ccccc2)cc1F,-1.7,0.8,-1.4,6.4,6.5,-6.3
CSc1sc(C(=O)NCC2CC2)c(-c2cccs2)c1C#N,0.6,6.2,5.3,16.6*,-4.5,-0.8
CCCNC(=O)C1(C)CCN(C(=O)c2cccnc2Oc2ccccc2)C1 (configuration not stated),-0.2,3.0,0.0,6.3,-1.9,-3.8
COc1ccc(C(C)=O)cc1CSc1nc2cc(C(=O)O)ccc2c(=O)n1Cc1ccccc1,1.0,1.6,1.5,9.4,6.9,28.4*
CN1OC[C@@H]2CN(C(=O)C(C)(C)C)[C@H](c3cccc(Oc4ccccc4)c3)C[C@@H]21,0.1,0.6,1.3,12.4,-8.1,-16.9
CC(=O)OCc1c(C(F)(F)F)nn(C)c1Oc1cccc(C(F)(F)F)c1,-0.8,-1.0,3.5,8.1,-2.6,5.6
CC(=O)Oc1ccccc1Cn1c(C)c(C(=O)NCCC#N)sc1=O,2.3,1.1,-4.3,5.8,0.2,-8.4
O=C(/C=C/[C@H]1O[C@@H](n2ccc(=O)[nH]c2=O)[C@H](O)[C@@H]1O)NCc1cccc2ccccc12,1.2,1.0,0.1,3.3,2.5,-8.1
Cc1cccc(N(CC(=O)N2CCCC2)S(C)(=O)=O)c1,2.8,-0.1,4.7,-1.2,-1.7,6.8
Cc1csc(NC(=O)C2(C)CCN2C(=O)C(C)C)c1C#N (configuration not stated),0.6,1.4,-0.8,-5.9,1.2,-6.4
CC1(C(=O)NS(=O)(=O)c2ccccc2OC(F)(F)F)CCN1C(=O)Cc1ccccc1 (configuration not stated),-0.3,-0.5,0.1,-2.4,-0.4,-2.8
COc1ccc(NC(=O)C2(C)CCN2Cc2ccc(C(C)C)cc2)cc1OC (configuration not stated),1.4,2.2,-5.2,-3.7,4.0,-10.5
Cc1csc(=O)n1CC(=O)OCc1nnc(-c2ccc([N+](=O)[O-])cc2)o1,3.4,1.9,3.3,22.8*,8.7,-11.7
Cc1csc2ncnc(N3CCN(S(=O)(=O)c4cccc(C(F)(F)F)c4)CC3)c12,1.4,14.0,-17.5,-13.1,44.0*,25.9

# Screening data from PubChem BioAssay.
